The first experiment deals with T1, Cholecystokinin receptor type A (Rattus norvegicus, UniProt P30551).
T1 sequence (P30551 whole entry): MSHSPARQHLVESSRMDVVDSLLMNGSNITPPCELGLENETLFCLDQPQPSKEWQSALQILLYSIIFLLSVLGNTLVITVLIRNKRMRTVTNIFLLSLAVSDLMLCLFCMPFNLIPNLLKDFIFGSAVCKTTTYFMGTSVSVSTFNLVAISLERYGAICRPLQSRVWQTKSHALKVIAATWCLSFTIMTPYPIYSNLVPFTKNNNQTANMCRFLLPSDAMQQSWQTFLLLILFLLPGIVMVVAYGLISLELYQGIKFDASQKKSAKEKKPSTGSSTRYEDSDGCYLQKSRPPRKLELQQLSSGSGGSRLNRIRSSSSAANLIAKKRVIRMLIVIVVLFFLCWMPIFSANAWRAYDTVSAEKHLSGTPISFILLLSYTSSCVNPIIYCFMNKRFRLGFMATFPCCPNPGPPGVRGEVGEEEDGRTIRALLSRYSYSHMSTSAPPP
The experiment is described as follows: Half-maximal inhibition of [125I]CCK-33 binding to cholecystokinin A receptor from rat pancreatic tissue.
Settings: not given
With `CCCCCc1ccc(C(=O)N[C@H]2N=C(c3ccccc3F)c3ccccc3N(C)C2=O)cc1`, the IC50 came out at 690 nM.
Same read-out and setting: as for `CN1C(=O)[C@@H](NC(=O)c2ccc(C(F)(F)F)cc2)N=C(c2ccccc2F)c2ccccc21`, the figure is 11 nM; as for `CN1C(=O)[C@@H](NC(=O)c2ccc(I)cc2)N=C(c2ccccc2F)c2ccccc21`, 0.8 nM; as for `CN1C(=O)[C@@H](NC(=O)c2ccc(Br)cc2)N=C(c2ccccc2F)c2ccccc21`, 0.8 nM.
The same measure, in the same setting: as for `CN1C(=O)[C@@H](NC(=O)c2cc3ccccc3[nH]2)N=C(c2ccccc2F)c2ccccc21`, the figure is 6 nM; as for `O=C(NC1N=C(c2ccccc2)c2ccccc2NC1=O)c1ccc(C(F)(F)F)cc1` (stereo not drawn), 240 nM.
Same read-out and setting: as for `CN1C(=O)C(NC(=O)c2ccc(Cl)cc2)[N+]([O-])=C(c2ccccc2F)c2ccccc21` (stereo not drawn), the figure is 66 nM; as for `CN1C(=O)C(NC(=O)[C@@H](Cc2ccccc2)NC(=O)OC(C)(C)C)N=C(c2ccccc2)c2ccccc21` (stereo partly drawn), 700 nM.
`O=C(NC1N=C(c2ccccc2F)c2ccccc2NC1=O)c1ccc([N+](=O)[O-])cc1` (stereo not drawn) returned an IC50 of 110 nM.
On the same count and under the same terms, as for `CN1C(=O)C(NC(=O)c2ccc(C(F)(F)F)cc2)N=C(c2ccccc2F)c2ccccc21` (stereo not drawn), the figure is 20 nM; as for `NC1N=C(c2ccccc2F)c2ccccc2NC1=O` (stereo not drawn), more than 100000 nM.
The same measure, in the same setting: as for `O=C(NC1N=C(c2ccccc2)c2ccccc2NC1=O)c1ccc(F)cc1` (stereo not drawn), the figure is 480 nM.
As to `NC1N=C(c2ccccc2)c2ccccc2NC1=O` (stereo not drawn), the IC50 is more than 100000 nM.
Same read-out and setting: as for `O=C(NC1N=C(c2ccccc2F)c2ccccc2NC1=O)c1cc2ccccc2[nH]1` (stereo not drawn), the figure is 2.1 nM; as for `CN1C(=O)[C@H](NC(=O)[C@H](N)Cc2ccccc2)N=C(c2ccccc2)c2ccccc21`, 100000 nM.
Still for that read-out and setting: then `O=C(O)CN1C(=O)C(NC(=O)c2cc3ccccc3[nH]2)N=C(c2ccccc2F)c2ccccc21` (stereo not drawn), with 1.5 nM.
`COc1ccc2[nH]c(C(=O)NC3N=C(c4ccccc4F)c4ccccc4NC3=O)cc2c1` (stereo not drawn) displayed an IC50 of 200 nM.
The same measure, in the same setting: then `O=C(NC1N=C(c2ccccc2)c2ccccc2NC1=O)c1cnccn1` (stereo not drawn), with more than 10000 nM.
On the same count and under the same terms, then `N[C@H](Cc1ccccc1)C(=O)NC1N=C(c2ccccc2)c2ccccc2NC1=O` (stereo partly drawn), with 3100 nM; and `O=C(NC1N=C(c2ccccc2F)c2ccccc2NC1=O)c1cc2cc(Cl)ccc2[nH]1` (stereo not drawn), with 71 nM; and `CCCc1ccc(C(=O)NC2N=C(c3ccccc3)c3ccccc3NC2=O)cc1` (stereo not drawn), with 3600 nM.
On to `CC(C)(C)OC(=O)N[C@H](Cc1ccccc1)C(=O)NC1N=C(c2ccccc2)c2ccccc2NC1=O` (stereo partly drawn), for which the half-inhibitory concentration (IC50) came to 2700 nM.
Regarding `CSc1ccc(C(=O)NC2N=C(c3ccccc3)c3ccccc3NC2=O)cc1` (stereo not drawn), the IC50 turned out to be 220 nM.
The same measure, in the same setting: as for `CC(C)(C)OC(=O)N[C@H](Cc1c[nH]c2ccccc12)C(=O)NC1N=C(c2ccccc2)c2ccccc2NC1=O` (stereo partly drawn), the figure is 6000 nM; as for `O=C(NC1N=C(c2ccccc2)c2ccccc2NC1=O)c1ccc(O)cc1` (stereo not drawn), 1800 nM; as for `CN1C(=O)C(NC(=O)c2ccc(Cl)cc2)N=C(c2ccccc2F)c2ccccc21` (stereo not drawn), 2.3 nM.
`CCOC(=O)CN1C(=O)C(NC(=O)c2ccc(Cl)cc2)N=C(c2ccccc2F)c2ccccc21` (stereo not drawn): the IC50 amounted to 110 nM.
The same measure, in the same setting: as for `O=C1Nc2ccccc2C(c2ccccc2F)=NC1NC(=O)C(O)c1ccccc1` (stereo not drawn), the figure is 100000 nM; as for `O=C(NC1N=C(c2ccccc2)c2ccccc2NC1=O)c1ccc2ccccc2c1` (stereo not drawn), 20 nM.
Regarding `CN1C(=O)C(N(C)C(=O)c2ccccc2Cl)N=C(c2ccccc2)c2ccccc21` (stereo not drawn), the IC50 turned out to be 58000 nM.
Still for that read-out and setting: then `CN1C(=O)C(NC(=O)c2ccccc2Cl)N=C(c2ccccc2)c2ccccc21` (stereo not drawn), with 3400 nM; and `CN1C(=O)C(NC(=O)c2ccc(C(C)(C)C)cc2)N=C(c2ccccc2F)c2ccccc21` (stereo not drawn), with 100 nM; and `O=C(/C=C/c1ccccc1)NC1N=C(c2ccccc2F)c2ccccc2NC1=O` (stereo not drawn), with 11 nM.
The compound `CN1C(=O)[C@@H](NC(=O)[C@H](N)Cc2ccccc2)N=C(c2ccccc2)c2ccccc21` returned an IC50 of 1900 nM.
`CCCCCc1ccc(C(=O)NC2N=C(c3ccccc3F)c3ccccc3N(C)C2=O)cc1` (stereo not drawn) showed an IC50 of 1100 nM.
On the same count and under the same terms, then `O=C1Nc2ccccc2C(c2ccccc2)=NC1NCCc1c[nH]c2ccccc12` (stereo not drawn), with 3000 nM; and `O=C(O)CN1C(=O)C(NC(=O)c2cc3ccccc3[nH]2)N=C(c2ccccc2)c2ccccc21` (stereo not drawn), with 1.4 nM.
The same measure, in the same setting: then `CC1(C(=O)NC2N=C(c3ccccc3F)c3ccccc3NC2=O)C=Cc2ccccc21` (stereo not drawn), with 22 nM; and `O=C(NC1N=C(c2ccccc2F)c2ccccc2NC1=O)c1ccsc1` (stereo not drawn), with 150 nM; and `O=C(NC1N=C(c2ccccc2F)c2ccccc2N(C(=O)c2ccc(Cl)cc2)C1=O)c1ccc(Cl)cc1` (stereo not drawn), with 18 nM.
The same measure, in the same setting: then `O=C(NC1N=C(c2ccccc2F)c2ccccc2NC1=O)c1cc2ccccc2o1` (stereo not drawn), with 9 nM.
On to `CN1C(=O)C(NC(=O)c2cc3ccccc3n2C)N=C(c2ccccc2)c2ccccc21` (stereo not drawn), for which the IC50 was determined as 1.4 nM.
On the same count and under the same terms, then `CC(=O)NC1N=C(c2ccccc2F)c2ccccc2NC1=O` (stereo not drawn), with 40000 nM; and `O=C(NC1N=C(c2ccccc2F)c2ccccc2NC1=O)c1ccc(Cl)cc1` (stereo not drawn), with 6 nM; and `O=C(NC1N=C(c2ccccc2F)c2ccccc2NC1=O)c1c(F)c(F)c(F)c(F)c1F` (stereo not drawn), with more than 10000 nM.
The same measure, in the same setting: as for `O=C1Nc2ccccc2C(c2ccccc2F)=NC1NCc1cc2ccccc2[nH]1` (stereo not drawn), the figure is 87 nM; as for `COc1ccc(C(=O)NC2N=C(c3ccccc3F)c3ccccc3NC2=O)cc1` (stereo not drawn), 96 nM; as for `O=C(NC1N=C(c2ccccc2F)c2ccccc2NC1=O)c1cc2cc(Br)ccc2[nH]1` (stereo not drawn), 120 nM.
Same read-out and setting: then `N#Cc1ccc(C(=O)NC2N=C(c3ccccc3)c3ccccc3NC2=O)cc1` (stereo not drawn), with 730 nM.
`O=C(NC1N=C(c2ccccc2)c2ccccc2NC1=O)c1ccccc1Cl` (stereo not drawn) showed an IC50 of 7500 nM.
`CN(C(=O)c1cc2ccccc2[nH]1)C1N=C(c2ccccc2)c2ccccc2NC1=O` (stereo not drawn) returned an IC50 of 13000 nM.
The same measure, in the same setting: then `O=C(NC1N=C(c2ccccc2F)c2ccccc2NC1=O)c1ccc[nH]1` (stereo not drawn), with 110 nM.
On the same count and under the same terms, then `Cc1ccc(C(=O)NC2N=C(c3ccccc3F)c3ccccc3NC2=O)cc1` (stereo not drawn), with 21 nM.
The same measure, in the same setting: as for `CN1C(=O)C(NC(=O)c2cc3ccccc3[nH]2)N=C(c2ccccc2F)c2ccccc21` (stereo not drawn), the figure is 1.4 nM; as for `O=C(Cc1cccc2sccc12)NC1N=C(c2ccccc2F)c2ccccc2NC1=O` (stereo not drawn), 1000 nM.
Compound `O=C(O)CN1C(=O)C(NC(=O)c2ccc(Cl)cc2)N=C(c2ccccc2F)c2ccccc21` (stereo not drawn) had a half-maximal inhibitory concentration (IC50) of 32 nM.
On the same count and under the same terms, then `CN(C)c1ccc(C(=O)NC2N=C(c3ccccc3F)c3ccccc3NC2=O)cc1` (stereo not drawn), with 270 nM; and `Cn1c(C(=O)NC2N=C(c3ccccc3F)c3ccccc3NC2=O)cc2ccccc21` (stereo not drawn), with 4.7 nM.
In the case of `CN1C(=O)C(NC(=O)c2cccc(I)c2)N=C(c2ccccc2F)c2ccccc21` (stereo not drawn), the IC50 was determined as 0.75 nM.
In turn, `O=C(NC1N=C(c2ccccc2F)c2ccccc2NC1=O)c1cc2cc(O)ccc2[nH]1` (stereo not drawn) came in with an IC50 of 71 nM.
Same read-out and setting: then `O=C(NC1N=C(c2ccccc2)c2ccccc2NC1=O)c1cccc(Cl)c1` (stereo not drawn), with 81 nM.
On the same count and under the same terms, as for `CCCCCc1ccc(C(=O)NC2N=C(c3ccccc3)c3ccccc3NC2=O)cc1` (stereo not drawn), the figure is 27000 nM; as for `O=C(NC1N=C(c2ccccc2)c2ccccc2NC1=O)c1ccc(Cl)c(Cl)c1` (stereo not drawn), 29 nM.
Still for that read-out and setting: as for `O=C(NC1N=C(c2ccccc2)c2ccccc2NC1=O)c1ccc(Cl)cc1` (stereo not drawn), the figure is 41 nM; as for `O=C1CN=C(c2ccccc2Cl)c2cc([N+](=O)[O-])ccc2N1` [CLONAZEPAM], more than 100000 nM.

The target in another experiment is T1, Cholecystokinin receptor type A. Put plainly: Half-maximal inhibition of [125I]CCK-8 binding to cholecystokinin receptor from rat pancreatic tissue.
Settings: not given
Take `CN1C(=O)[C@@H](NC(=O)/C=C/c2ccccc2)N=C(c2ccccc2)c2ccccc21`: the IC50 is 0.3 nM.
Same read-out and setting: as for `CC(C)CCC(=O)N[C@H]1N=C(c2ccccc2)c2ccccc2N(C)C1=O`, the figure is 780 nM; as for `CN1C(=O)[C@H](NC(=O)C2CCCCC2)N=C(c2ccccc2)c2ccccc21`, more than 10000 nM.
Regarding `CN1C(=O)C(N)N=C(c2ccccc2F)c2ccccc21` (stereo not drawn), the IC50 was found to be 57000 nM.
Still for that read-out and setting: then `CN1C(=O)C(NC(=O)c2ccc(Cl)cc2N)N=C(c2ccccc2)c2ccccc21` (stereo not drawn), with 9 nM.
With `CN1C(=O)C(NC(=O)[C@H](Cc2ccccc2)NC(=O)OC(C)(C)C)N=C(c2ccccc2F)c2ccccc21` (stereo partly drawn), the IC50 was 340 nM.
Still for that read-out and setting: then `CCOC(=O)CN1C(=O)C(NC(=O)c2ccccc2Cl)N=C(c2ccccc2F)c2ccccc21` (stereo not drawn), with more than 30000 nM; and `CCOC(=O)CN1C(=O)C(NC=O)N=C(c2ccccc2)c2ccccc21` (stereo not drawn), with more than 100000 nM.

For a further experiment, the system named is Mus musculus. The experiment is described as follows: Ability to antagonize CCK-8 inhibition of charcoal meal gastric emptying in mice, after oral administration. Type of experiment: functional. The note with it: Stomach. The essentials:
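Mice dosed orally with test compound at one or more dose levels (N ≥ 10/dose) 1 h before CCK-8 (80 μg/kg, sc). CCK-8 given 5 min before a charcoal meal. Gastric emptying measured 5 min after the meal.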
As to `CN1C(=O)C(NC(=O)c2cc3ccccc3[nH]2)N=C(c2ccccc2)c2ccccc21` (stereo not drawn), the ED50 came to 0.08 mg/kg.
The same measure, in the same setting: then `CN1C(=O)C(NC(=O)c2ccc(Cl)cc2)N=C(c2ccccc2F)c2ccccc21` (stereo not drawn), with 0.2 mg/kg; and `CN1C(=O)[C@H](NC(=O)c2cc3ccccc3[nH]2)N=C(c2ccccc2)c2ccccc21`, with 0.4 mg/kg.
Turning to `O=C(O)CN1C(=O)C(NC(=O)c2cc3ccccc3[nH]2)N=C(c2ccccc2)c2ccccc21` (stereo not drawn), it took a dose of 0.5 mg/kg to reach the 50% effect level (ED50).
On the same count and under the same terms, then `CN1C(=O)C(NC(=O)c2cc3ccccc3n2C)N=C(c2ccccc2)c2ccccc21` (stereo not drawn), with 1.9 mg/kg; and `O=C(NC1N=C(c2ccccc2F)c2ccccc2NC1=O)c1ccc(Cl)cc1` (stereo not drawn), with 1.4 mg/kg.
The same measure, in the same setting: then `CN1C(=O)[C@@H](NC(=O)c2cc3ccccc3[nH]2)N=C(c2ccccc2)c2ccccc21` [DEVAZEPIDE], with 0.04 mg/kg.

Another experiment concerns the target GABA-A receptor; anion channel. The experiment is described as follows: Inhibition of [3H]flunitrazepam binding to GABA-A benzodiazepine receptor of guinea brain. Also noted: species or system Cavia porcellus.
Settings: not given
Compound `CN1C(=O)[C@@H](N)N=C(c2ccccc2)c2ccccc21` showed an IC50 of more than 100000 nM.
Same read-out and setting: as for `CN1C(=O)C(NC(=O)c2cc3ccccc3n2C)N=C(c2ccccc2)c2ccccc21` (stereo not drawn), the figure is more than 100000 nM.

Test system in the next experiment: not listed separately
Put plainly: Ratio of IC50 CCK(pancreas)/ IC50BZD (brain).
Settings: not given
Type of experiment: functional.
Turning to `O=C1CN=C(c2ccccc2Cl)c2cc([N+](=O)[O-])ccc2N1` [CLONAZEPAM], the Ratio is reported as more than 58000.

The IC50 is the concentration that inhibits the measured activity by half. A lower IC50 goes with greater potency in that assay. In general, ED50 refers to the midpoint of the dose-response relation. The low end stands for an effect at a small dose, the high end for a need for a large dose.
